Assay results from ChEMBL document CHEMBL4619765 (J Nat Prod, 2020).
Active and inactive are the calls of the source. The calls are words filed in the database; no cut-off is given here.

Assays:
[1] = Inhibition of complex 1 in bovine heart mitochondrial membranes in presence of NADH; design: species or system Bos taurus
LNCaP C4-2B [2] = assay: Antiproliferative activity against human C4-2B cells at 1 uM after 150 hrs; format: functional, cell-based
Outline: (§1)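 Seeded at 1,000 cells/well in RPMI 1640 with 10% FBS, 25 mM HEPES and 1 mM pyruvate; after 24 h, 1 μM rotenoid (ethanolic stock diluted in medium) or ethanol-only control added. Growth followed by live-cell imaging as confluence (% well area covered) until untreated control reached confluence; value at 150 h of treatment. Eight replicates per condition, mean ± S.E.M.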

LNCaP C4-2 [3] = assay: Inhibition of complex 1 in human C4-2 cells assessed as reduction in oxygen rate at 1 uM incubated for 1 hr followed by rotenone and antimycin addition; format: cell-based
Outline: (§2)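 Cells seeded at 20,000/well on poly-L-lysine-coated Seahorse XF96 plates for 16 h, then moved into carbonate-free RPMI assay buffer (4.5 g/L glucose, pyruvate, GlutaMAX, pH 7.4). […] Rotenone-insensitive rate subtracted and traces normalized to 100% pre-addition. n = 6 treated, 16 controls; mean ± S.E.M.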

PNT2 [4] = assay: Inhibition of cell proliferation in human PNT2 cells at 1 uM after 150 hrs; format: cell-based; settings: pnt2, 150 h; outline: as §1
LNCaP C4-2 [5] = assay: Cytotoxicity against human C4-2 cells assessed as reduction in cell viability at 1 uM after 48 hrs by acridine orange/DAPI staining based assay; format: functional
Outline: (§3)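 Cells trypsinized, pelleted, resuspended in PBS and stained with acridine orange/DAPI; viability and cell count read on an NC-3000 image cytometer. n = 4 treated, n = 10 control; mean ± S.E.M.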

LNCaP C4-2 [6] = assay: Antiproliferative activity against human C4-2 cells at 1 uM after 150 hrs; format: functional, cell-based; outline: as §1
LNCaP C4-2 [7] = assay: Cytotoxicity against human C4-2 cells assessed as reduction in cell count at 1 uM after 48 hrs by acridine orange/DAPI staining based assay; format: functional; outline: as §3
PNT2 [8] = assay: Cytotoxicity against human PNT2 cells assessed as reduction in cell viability at 1 uM after 48 hrs by acridine orange/DAPI staining based assay; settings: pnt2, 48 h; outline: as §3
LNCaP C4-2B [9] = assay: Cytotoxicity against human C4-2B cells assessed as reduction in cell viability at 1 uM after 48 hrs by acridine orange/DAPI staining based assay; format: functional; outline: as §3
PNT2 [10] = assay: Inhibition of complex 1 in human PNT2 cells assessed as reduction in oxygen rate at 1 uM incubated for 1 hr followed by rotenone and antimycin addition; format: cell-based; outline: as §2
LNCaP C4-2B [11] = assay: Inhibition of complex 1 in human C4-2B cells assessed as reduction in oxygen rate at 1 uM incubated for 1 hr followed by rotenone and antimycin addition; format: cell-based; outline: as §2
LNCaP C4-2B [12] = assay: Cytotoxicity against human C4-2B cells assessed as reduction in cell count at 1 uM after 48 hrs by acridine orange/DAPI staining based assay; format: functional; outline: as §3
MEF = assay: Cytotoxicity against PTEN-deficient MEF at 0.5 uM after 24 hrs by MTT assay relative to control; format: cell-based; settings: mouse
PNT2 [13] = assay: Cytotoxicity against human PNT2 cells assessed as reduction in cell count at 1 uM after 48 hrs by acridine orange/DAPI staining based assay; settings: pnt2, 48 h; outline: as §3
LNCaP = assay: Cytotoxicity against human LNCAP cells; format: functional; settings: read-out: ED50 (the source's name)

COc1cc2c(cc1OC)[C@@H]1[C@H](O)c3ccc4c(c3O[C@@H]1CO2)C=CC(C)(C)O4
IC50 [1]: 14.6 nM

COc1cc2c(cc1OC)[C@]1(O)C(=O)c3ccc4c(c3O[C@@H]1CO2)C[C@H](C(C)(O)CO)O4 (stereo not given in full)
IC50 [1]: > 10000 nM

C=C(C)CCc1c(O)ccc2c1O[C@@H]1COc3cc(OC)c(OC)cc3[C@@H]1C2=O
IC50 [1]: 572 nM

COc1cc2c(cc1OC)[C@]1(O)[C@H](O)c3ccc4c(c3O[C@@H]1CO2)C[C@H](C(C)(C)O)O4
IC50 [1]: > 10000 nM

COc1cc2c(cc1OC)[C@]1(O)[C@H](O)c3ccc4c(c3O[C@@H]1CO2)C=CC(C)(C)O4
IC50 [1]: 135 nM

C=C(C)[C@H]1Cc2c(ccc3c2O[C@@H]2COc4cc(OC)c(OC)cc4[C@]2(O)[C@@H]3O)O1
IC50 [1]: 125 nM

COc1cc2c(cc1OC)[C@@H]1C(=O)c3ccc4c(c3O[C@@H]1CO2)C[C@H](C(C)(O)CO)O4 (stereo not given in full)
Activity (LNCaP C4-2B [2]): Active
inhibition (LNCaP C4-2 [3]): Active
Activity (PNT2 [4]): Non-Toxic
Activity (LNCaP C4-2 [5]): inactive
Activity (LNCaP C4-2 [6]): Active
Activity (LNCaP C4-2 [7]): Active
Activity (PNT2 [8]): Non-Toxic
IC50 [1]: 1800 nM
Activity (LNCaP C4-2B [9]): inactive
inhibition (PNT2 [10]): Active
inhibition (LNCaP C4-2B [11]): Active

C=C(CO)[C@H]1Cc2c(ccc3c2O[C@@H]2COc4cc(OC)c(OC)cc4[C@@H]2[C@@H]3O)O1
IC50 [1]: 458 nM

C=C(CO)[C@H]1Cc2c(ccc3c2O[C@@H]2COc4cc(OC)c(OC)cc4[C@]2(O)[C@@H]3O)O1
IC50 [1]: > 10000 nM

C=C(C)[C@H]1Cc2c(ccc3c2O[C@@H]2COc4cc(OC)c(OC)cc4[C@@H]2[C@@H]3O)O1
IC50 [1]: 11.4 nM

COc1cc2c(cc1OC)[C@]1(O)[C@H](O)c3ccc4c(c3O[C@@H]1CO2)C[C@H](C(C)(O)CO)O4 (stereo not given in full)
IC50 [1]: > 10000 nM

COc1cc2c(cc1OC)[C@@H]1[C@H](O)c3ccc4c(c3O[C@@H]1CO2)C[C@H](C(C)(C)O)O4
IC50 [1]: 750 nM

C=C(C)C(=O)Cc1c(O)ccc2c1O[C@@H]1COc3cc(OC)c(OC)cc3[C@]1(O)C2=O
IC50 [1]: > 10000 nM

C=C(C)C(=O)Cc1c(O)ccc2c1O[C@@H]1COc3cc(OC)c(OC)cc3[C@@H]1C2=O
IC50 [1]: 2570 nM

COc1cc2c(cc1OC)[C@]1(O)C(=O)c3ccc4c(c3O[C@@H]1CO2)C[C@H](C(C)(C)O)O4
IC50 [1]: > 10000 nM

COc1cc2c(cc1OC)[C@@H]1C(=O)c3ccc4c(c3O[C@@H]1CO2)C(O)C(O)C(C)(C)O4 (mixture of isomers)
IC50 [1]: 5310 nM

COc1cc2c(cc1OC)[C@@H]1C(=O)c3ccc4c(c3O[C@@H]1CO2)CCC(C)(CO)O4 (mixture of isomers)
IC50 [1]: 195 nM

COc1cc2c(cc1OC)[C@@H]1C(=O)c3ccc4c(c3O[C@@H]1CO2)C[C@H](C(C)CO)O4 (mixture of isomers)
Activity (LNCaP C4-2B [12]): Active
Activity (LNCaP C4-2B [2]): Active
inhibition (LNCaP C4-2 [3]): Active
Activity (PNT2 [4]): Non-Toxic
Activity (LNCaP C4-2 [5]): inactive
Activity (LNCaP C4-2 [6]): Active
Activity (LNCaP C4-2 [7]): Active
Activity (PNT2 [8]): Non-Toxic
IC50 [1]: 228 nM
Activity (LNCaP C4-2B [9]): inactive
inhibition (PNT2 [10]): Active
inhibition (LNCaP C4-2B [11]): Active

COc1cc2c(cc1OC)[C@]1(O)C(=O)c3ccc4c(c3O[C@@H]1CO2)C[C@H](C(C)CO)O4 (mixture of isomers)
IC50 [1]: 3580 nM

COc1cc2c(cc1OC)[C@@H]1[C@H](O)c3ccc4c(c3O[C@@H]1CO2)C[C@H](C(C)CO)O4 (mixture of isomers)
IC50 [1]: 460 nM

COc1cc2c(cc1OC)[C@]1(O)[C@H](O)c3ccc4c(c3O[C@@H]1CO2)C[C@H](C(C)CO)O4 (mixture of isomers)
IC50 [1]: 2930 nM

COc1cc2c(cc1OC)[C@@H]1[C@H](O)c3ccc4c(c3O[C@@H]1CO2)C[C@H](C(C)(O)CO)O4 (mixture of isomers)
IC50 [1]: 4570 nM

COc1cc2c(cc1OC)[C@@H]1C(=O)c3ccc4c(c3O[C@@H]1CO2)CC(O)C(C)(C)O4 (mixture of isomers)
IC50 [1]: 850 nM

C=C(CO)[C@H]1Cc2c(ccc3c2O[C@@H]2COc4cc(OC)c(OC)cc4[C@]2(O)C3=O)O1 [DABINOL]
IC50 [1]: 3810 nM

COc1cc2c(cc1OC)[C@@H]1C(=O)c3ccc4c(c3O[C@@H]1CO2)C[C@H](C(C)(C)O)O4 [DALPANOL]
Activity (LNCaP C4-2B [2]): Active
inhibition (LNCaP C4-2 [3]): Active
Activity (PNT2 [4]): Non-Toxic
Activity (LNCaP C4-2 [5]): inactive
Activity (LNCaP C4-2 [6]): Active
Activity (LNCaP C4-2 [7]): Active
Activity (PNT2 [8]): Non-Toxic
IC50 [1]: 652 nM
Activity (LNCaP C4-2B [9]): inactive
inhibition (PNT2 [10]): Active
inhibition (LNCaP C4-2B [11]): Active

COc1cc2c(cc1OC)[C@@H]1C(=O)c3ccc4c(c3O[C@@H]1CO2)C=CC(C)(C)O4 [DEGUELIN]
Activity (MEF): 70%
IC50 [1]: 10.6 nM

C=C(C)[C@H]1Cc2c(ccc3c2O[C@@H]2COc4cc(OC)c(OC)cc4[C@]2(O)C3=O)O1 [ROTENOLONE]
IC50 [1]: 130 nM

C=C(C)[C@H]1Cc2c(ccc3c2O[C@@H]2COc4cc(OC)c(OC)cc4[C@@H]2C3=O)O1 [ROTENONE]
Activity (LNCaP C4-2B [12]): Active
Activity (PNT2 [13]): Toxic
Activity (LNCaP C4-2B [2]): Active
Activity (PNT2 [4]): Non-Toxic
Activity (LNCaP C4-2 [5]): inactive
Activity (LNCaP C4-2 [6]): Active
Activity (LNCaP C4-2 [7]): Active
Activity (PNT2 [8]): Non-Toxic
Activity (LNCaP C4-2B [9]): inactive

COc1cc2c(cc1OC)[C@@H]1C(=O)c3ccc(O)c(CC=C(C)C)c3O[C@@H]1CO2 [ROTENONIC ACID]
IC50 [1]: 1090 nM

COc1cc2c(cc1OC)[C@]1(O)C(=O)c3ccc4c(c3O[C@@H]1CO2)C=CC(C)(C)O4 [TEPHROSIN]
EC50 (LNCaP): 300 to 700 nM
